Data from ChEMBL document CHEMBL1151279, “Sesquiterpenoids and norsesquiterpenoids from the Formosan soft coral Lemnalia laevis” (2005).
Converted amounts (≈) assume the structure as drawn.

How the values were obtained:
P388 = assay: Cytotoxicity against mouse P388 cells; assay type: functional; details: read-out: ED50 (the source's name)
Procedure, shortened: (§1)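 Cytotoxicity assay run as previously described, with test compounds at three concentrations (50, 5 and 0.5 µg/mL). HT29 cells are human colon adenocarcinoma. P-388 cells are mouse lymphocytic leukemia, supplied by J. M. Pezzuto.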

HT-29 = assay: Cytotoxicity against human HT-29 cells; assay type: functional; details: read-out: ED50 (the source's name); procedure, shortened: as §1

Compound: CC(=O)[C@H]1[C@@H](OC=O)CCC2=C[C@@H](O)C[C@H](C)[C@]21C [LAEVINOL A]
- EC50 (P388): > 5 µg/mL
- EC50 (HT-29): > 5 µg/mL

Compound: CC(=O)[C@H]1[C@@H](O)CCC2=C[C@H](O)C[C@H](C)[C@]21C [LAEVINOL D]
- EC50 (P388): > 5 µg/mL
- EC50 (HT-29): > 5 µg/mL

Compound: CC(=O)[C@H]1[C@H](O)CC[C@]23O[C@H]2CC[C@H](C)[C@@]13C [LAEVINOL H]
- EC50 (P388): > 5 µg/mL
- EC50 (HT-29): > 5 µg/mL

Compound: CC(=O)[C@H]1[C@H](O)CC[C@]23O[C@H]2[C@@H](O)C[C@H](C)[C@@]13C [LAEVINOL F]
- EC50 (P388): > 5 µg/mL
- EC50 (HT-29): > 5 µg/mL

Compound: CC(=O)[C@H]1C(=O)CCC2=C[C@@H](O)C[C@H](C)[C@]21C [LAEVINOL E]
- EC50 (P388): > 5 µg/mL
- EC50 (HT-29): > 5 µg/mL

Compound: CC(=O)[C@H]1[C@@H](O)CCC2=C[C@@H](O)C[C@H](C)[C@]21C [LAEVINOL B]
- EC50 (P388): > 5 µg/mL
- EC50 (HT-29): > 5 µg/mL

Compound: CC(=O)[C@H]1[C@H](O)CC[C@]23O[C@H]2[C@H](O)C[C@H](C)[C@@]13C [LAEVINOL G]
- EC50 (P388): > 5 µg/mL
- EC50 (HT-29): > 5 µg/mL

Compound: C[C@H]1CCC=C2CCC(C(C)(O)CO)=C[C@@]21C (some centres not stated)
- EC50 (P388): 0.21 µg/mL (≈ 0.888 µM)
- EC50 (HT-29): 0.33 µg/mL (≈ 1.4 µM)

Compound: CC(=O)[C@H]1[C@H](O)CCC2=C[C@@H](O)C[C@H](C)[C@]21C [LAEVINOL C]
- EC50 (P388): > 5 µg/mL
- EC50 (HT-29): > 5 µg/mL

Compound: CC(=O)[C@@H]1C(=O)CC[C@]23O[C@H]2[C@H](O)C[C@H](C)[C@@]13C
- EC50 (P388): > 5 µg/mL
- EC50 (HT-29): > 5 µg/mL

Compound: CC(=O)O[C@@H]1C(=O)CCC2=CC(=O)C[C@H](C)[C@@]2(C)/C=C\1C (single isomer, unassigned) [LAEVINONE A]
- EC50 (P388): > 5 µg/mL
- EC50 (HT-29): > 5 µg/mL
